Consider 12 compounds from ChEMBL document CHEMBL1144731, “Structure-dependent inhibition of bladder and pancreatic cancer cell growth by 2-substituted glycyrrhetinic and ursolic acid derivatives” (Bioorg Med Chem Lett, 2008).

Usually IC50 stands for the concentration needed to halve the response being measured. A lower IC50 goes with inhibition by little substance.

Common to all, as to format: functional, cell-based
One experiment relates to PANC-1. Kind of experiment: Cytotoxicity against human Panc1 cells. Summed up: (§1)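 Cells seeded at 3×10^4 per well in DMEM:Ham's F-12 with 2.5% charcoal-stripped FBS and allowed 24 h to attach. Then exposed to DMSO vehicle or compound, with medium and compound renewed every 48 h. Cell number counted at set times on a Coulter particle counter. Triplicate runs; IC50 obtained by linear regression.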

The nature of experiment [1]: Cytotoxicity against human KU7 cells. A digest of the protocol:
as §1

Experiment [2] is described as follows: Cytotoxicity against human 253JBV cells. A digest of the protocol:
as §1

Experiment [3] can be described thus: Cytotoxicity against human Panc28 cells. Summed up: as §1

For the compound `COC(=O)[C@@]1(C)CC[C@]2(C)CC[C@]3(C)C(=CC(=O)[C@@H]4[C@@]5(C)C=C(C(F)(F)F)C(=O)C(C)(C)[C@@H]5CC[C@]43C)[C@@H]2C1`, the IC50 turned out to be 0.82 µM in the experiment on PANC-1, 0.38 µM in experiment [1], 0.67 µM in experiment [2] and 1.14 µM in experiment [3].
For `CC1(C)C(=O)C(C#N)=C[C@]2(C)[C@H]3C(=O)C=C4[C@@H]5C[C@@](C)(C(=O)O)CC[C@]5(C)CC[C@@]4(C)[C@]3(C)CC[C@@H]12` the same measures were 3.81 µM, 5.88 µM, 6.1 µM and 7.32 µM.
The matching figures for `COC(=O)[C@@]1(C)CC[C@]2(C)CC[C@]3(C)[C@H](C(=O)C=C4[C@@]5(C)C=C(I)C(=O)C(C)(C)[C@@H]5CC[C@]43C)[C@@H]2C1`: 4.45 µM, 2.61 µM, 3.62 µM and 3.66 µM.
The matching figures for `COC(=O)[C@@]1(C)CC[C@]2(C)CC[C@]3(C)C(=CC(=O)[C@@H]4[C@@]5(C)C=C(I)C(=O)C(C)(C)[C@@H]5CC[C@]43C)[C@@H]2C1`: 4.08 µM, 3.04 µM, 2.67 µM and 12.8 µM.
For `COC(=O)[C@]12CC[C@@H](C)[C@H](C)[C@H]1C1=CC[C@@H]3[C@@]4(C)C=C(I)C(=O)C(C)(C)[C@@H]4CC[C@@]3(C)[C@]1(C)CC2`, the half-inhibitory concentration (IC50) was 6.91 µM in the experiment with PANC-1, 6.02 µM in experiment [1], 4.9 µM in experiment [2] and 13.5 µM in experiment [3].
The matching figures for `COC(=O)[C@@]1(C)CC[C@]2(C)CC[C@]3(C)[C@H](C(=O)C=C4[C@@]5(C)C=C(C(F)(F)F)C(=O)C(C)(C)[C@@H]5CC[C@]43C)[C@@H]2C1`: 0.68 µM, 1.37 µM, 0.36 µM and 1.13 µM.
`COC(=O)[C@@]1(C)CC[C@]2(C)CC[C@]3(C)C(=CC(=O)[C@@H]4[C@@]5(C)C=C(P(=O)(OC)OC)C(=O)C(C)(C)[C@@H]5CC[C@]43C)[C@@H]2C1`: the IC50 with PANC-1 stood at 6.11 µM; in experiment [1] it was 3.73 µM; in experiment [2], 7.9 µM; in experiment [3], 8.14 µM.
In the case of `COC(=O)[C@@]1(C)CC[C@]2(C)CC[C@]3(C)C(=CC(=O)[C@@H]4[C@@]5(C)C=C(S(C)(=O)=O)C(=O)C(C)(C)[C@@H]5CC[C@]43C)[C@@H]2C1`, the concentration for half-maximal inhibition (IC50) came to 7.69 µM in the experiment on PANC-1, 3.34 µM in experiment [1], 12 µM in experiment [2] and 9.75 µM in experiment [3].
The matching figures for `COC(=O)[C@@]1(C)CC[C@]2(C)CC[C@]3(C)C(=CC(=O)[C@@H]4[C@@]5(C)C=C(C#N)C(=O)C(C)(C)[C@@H]5CC[C@]43C)[C@@H]2C1`: 1.22 µM, 1.59 µM, 0.25 µM and 1.8 µM.
The matching figures for `COC(=O)[C@]12CC[C@@H](C)[C@H](C)[C@H]1C1=CC[C@@H]3[C@@]4(C)C=C(C(F)(F)F)C(=O)C(C)(C)[C@@H]4CC[C@@]3(C)[C@]1(C)CC2`: 0.65 µM, 0.47 µM, 0.17 µM and 1.13 µM.
For `COC(=O)[C@]12CC[C@@H](C)[C@H](C)[C@H]1C1=CC[C@@H]3[C@@]4(C)CC[C@H](O)C(C)(C)[C@@H]4CC[C@@]3(C)[C@]1(C)CC2` [METHYL URSOLATE] the same measures were 11.8 µM, 8.95 µM, 6.13 µM and 10.6 µM.
`COC(=O)[C@]12CC[C@@H](C)[C@H](C)[C@H]1C1=CC[C@@H]3[C@@]4(C)C=C(C#N)C(=O)C(C)(C)[C@@H]4CC[C@@]3(C)[C@]1(C)CC2`: the IC50 in the experiment with PANC-1 amounted to 0.53 µM; in experiment [1] it was 0.3 µM; in experiment [2], 0.17 µM; in experiment [3], 0.97 µM.
